NPY-Y1 antag = NPY-Y1 (human) receptor antagonism; inhibition, % at 3.6 µM; HEK293-CNG Y1 cells, membrane potential fluorescence; NPY at EC95, then isoproterenol; P25929; AID 1040; 200,000 compounds, 1% hits;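 active = inhibition above the campaign mean inhibition of all tested compounds plus 3 SD, cut at about 20% in these data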;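 note: 0% = DMSO wells given NPY plus isoproterenol and 100% = isoproterenol alone without NPY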
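Test system – HEK293 Y1/CNG channel cell line · Also added – NPY agonist 25 nM, then isoproterenol 1 µM plus Ro 20-1724 25 µM · Compound dosing – one concentration, 3.6 µM, in 0.4% DMSO · Schedule – compound incubation 1 h at room temperature, readout 45 min post-stimulation · Technique – fluorescence, membrane potential probe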
PGE2 EP2 inh = EP2 receptor (human) inhibition | C6 glioma cells expressing human EP2, cAMP TR-FRET; cells stimulated with saturating PGE2 | 260,000 compounds, 0.52% hits | AID 1422 | inhibition, % at 25 µM;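 active = percent inhibition above 40 after rounding to a whole number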;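 note: rat C6 glioma host cells with rolipram phosphodiesterase inhibitor present; the protocol text gives 20 µM as final concentration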
NPY2 pot ag = human NPY-Y2 potentiation or agonism, primary screen; activation, % at 3.6 µM; P49146; 220,000 compounds, 0.45% hits; cells expressing NPY-Y2, potentiator/agonist read-out; in the data active = activation above about 27%;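 note: cells stimulated with NPY near EC25 plus isoproterenol at EC100; 0% = vehicle plus submaximal agonist and 100% = vehicle plus saturating agonist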
Target sequence (P49146 whole entry, looked up): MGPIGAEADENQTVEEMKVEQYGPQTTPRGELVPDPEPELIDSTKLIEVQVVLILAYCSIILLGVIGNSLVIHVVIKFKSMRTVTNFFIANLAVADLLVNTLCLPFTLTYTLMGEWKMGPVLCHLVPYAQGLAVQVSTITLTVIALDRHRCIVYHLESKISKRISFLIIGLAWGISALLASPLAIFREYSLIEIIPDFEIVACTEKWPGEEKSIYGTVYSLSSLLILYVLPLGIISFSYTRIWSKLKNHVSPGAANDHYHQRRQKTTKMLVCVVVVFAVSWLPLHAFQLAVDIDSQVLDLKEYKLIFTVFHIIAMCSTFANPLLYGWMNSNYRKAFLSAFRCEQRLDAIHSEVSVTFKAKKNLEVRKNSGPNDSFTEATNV
EP2 modulator = EP2 receptor (human) modulation. AID 940. 260,000 compounds, 0.83% hits. induction, % at 25 µM. EP2-expressing cells, cAMP HTRF FRET, PGE2 co-stimulation. P43116;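 active = compounds whose cAMP rise, as percent of the full-agonist control response, exceeds 60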;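 note: rat C6 glioma line stably carrying human EP2 under a CMV promoter; the protocol text gives 20 µM as final concentration; 100% = response of wells given 1 µM PGE2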
NPY-Y1 PAM-ag = human NPY-Y1 potentiation or agonism, primary screen. NPY-Y1 expressing cells, potentiator/agonist activation. activation, % at 3.6 µM. 220,000 compounds, 0.37% hits; in the data active = activation above about 33%, passing the limit was not always enough;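 note: cells stimulated with NPY at EC10 then isoproterenol at EC100; 0% = low agonist plus stimulus and 100% = saturating agonist plus stimulus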
NPY-Y2 antag = antagonists of human neuropeptide Y receptor Y2 | P49146 | NPY-Y2 expressing cells, antagonist mode | inhibition, % at 2.7 µM | 140,000 compounds, 0.99% hits | AID 793; in the data active = inhibition above about 17%;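 note: 0% = vehicle with agonist challenge and 100% = reference antagonist with challenge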
EP2 cAMP induct = EP2 receptor cAMP induction, counter-screens negative; C6 glioma EP2 cells, cAMP HTRF induction; plus low (about EC15) PGE2 agonist; calls only at 20 µM (by protocol); shares compounds with EP2 modulator; 1,300 compounds, 47% hits;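 active = cAMP induction above 50% in the main assay while under 30% in all four parallel counter assays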;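 note: rat C6 glioma cells stably expressing human EP2 receptor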
* = called active by the depositor. Compounds with a hit are over-represented: about 2.8% of the library has one in this group of screens.

`Cc1ccc(N(CC(=O)NCc2ccc(F)cc2)S(=O)(=O)c2cccs2)cc1` gave NPY-Y1 antag 3, PGE2 EP2 inh 10, NPY2 pot ag -4, EP2 modulator 29, NPY-Y1 PAM-ag 2 and NPY-Y2 antag 2.
For CCCc1nc2cc(NC(=O)c3cnc(SC)nc3)ccc2n1C the results were PGE2 EP2 inh 0 and EP2 modulator -24.
For C=CCN1C(=O)N(/C=C/C)c2cccc3cccc1c23 the results were NPY-Y1 antag 3, PGE2 EP2 inh 6, NPY2 pot ag -7, EP2 modulator 68*, NPY-Y1 PAM-ag -25, NPY-Y2 antag 7 and EP2 cAMP induct active.
For Cc1ccc(-c2nn(-c3ccccc3)cc2C(=O)O)o1 the results were NPY-Y1 antag 0, PGE2 EP2 inh 6, NPY2 pot ag -10, EP2 modulator 14 and NPY-Y1 PAM-ag -4.
For C=CCn1c(-c2oc3nc(-c4ccccc4)cc(-c4ccccc4)c3c2N)n[nH]c1=S the results were NPY-Y1 antag 0, PGE2 EP2 inh 4, NPY2 pot ag -1, EP2 modulator 61*, NPY-Y1 PAM-ag 12, NPY-Y2 antag 2 and EP2 cAMP induct inactive.
CCOC(=O)c1ccccc1NC(=O)CSc1ccccc1 was read as NPY-Y1 antag 0, PGE2 EP2 inh 16, NPY2 pot ag 4, EP2 modulator 79*, NPY-Y1 PAM-ag -22, NPY-Y2 antag 4 and EP2 cAMP induct inactive.
`COc1ccc(-c2ccc(=O)n(CC3CCN(C(=O)c4cc(F)cc(F)c4)CC3)n2)cc1` gave EP2 modulator -12.
`CCOc1cc(/C=N/NC(N)=O)ccc1OC(=O)c1ccc(C)cc1` gave NPY-Y1 antag -2, NPY2 pot ag 7, EP2 modulator 66*, NPY-Y1 PAM-ag 2, NPY-Y2 antag 2 and EP2 cAMP induct inactive.
CSc1nc(Sc2ccccc2Cl)c2ccccc2n1 was read as NPY-Y1 antag 10, PGE2 EP2 inh 18, NPY2 pot ag -24, EP2 modulator 67*, NPY-Y1 PAM-ag -58, NPY-Y2 antag 9 and EP2 cAMP induct inactive.
Screening COc1cc(CN2C[C@@H]3CCCN3C[C@H]2Cc2ccccc2)ccc1OCCO returned PGE2 EP2 inh 4 and EP2 modulator -14.
Screening Cc1ccc(-c2csc(N(CCc3ccccc3)C(=O)COc3ccccc3)n2)cc1 returned NPY-Y1 antag -1, PGE2 EP2 inh 10, NPY2 pot ag -6, EP2 modulator -10, NPY-Y1 PAM-ag -16 and NPY-Y2 antag 1.
For CCc1nc(N2CCC(C)CC2)c2oc3ccccc3c2n1 the results were NPY-Y1 antag 18, PGE2 EP2 inh 5, NPY2 pot ag -46, EP2 modulator 70*, NPY-Y1 PAM-ag -45, NPY-Y2 antag 16 and EP2 cAMP induct inactive.
CCOc1ccccc1NC1c2ccccc2C(=O)N1c1ccc(C)cn1 (centres undefined) was read as NPY-Y1 antag 2, PGE2 EP2 inh 5, NPY2 pot ag 9, EP2 modulator 81*, NPY-Y1 PAM-ag 0, NPY-Y2 antag 0 and EP2 cAMP induct inactive.
C=Cn1ncc(CN(C)Cc2nc3ccccc3[nH]2)c1C was read as PGE2 EP2 inh 7 and EP2 modulator -50.
For CCc1nc(SCCO)c2oc3ccccc3c2n1 the results were NPY-Y1 antag -7, PGE2 EP2 inh 10, NPY2 pot ag 0, EP2 modulator 35, NPY-Y1 PAM-ag -44 and NPY-Y2 antag 1.
Cc1ncsc1C(=O)N1CCC2(CC1)NC(=O)c1ccccc1O2 was read as EP2 modulator 1.
`COC(=O)NC1(C(F)(F)F)C(=O)NC(C)=C1C(=O)OC` (centres undefined) gave NPY-Y1 antag -2, PGE2 EP2 inh 10, NPY2 pot ag -20, EP2 modulator 71*, NPY-Y1 PAM-ag -5, NPY-Y2 antag 2 and EP2 cAMP induct inactive.
For O=C(NCCc1nc(-c2cccnc2)n[nH]1)c1ccc2nc[nH]c2c1 the results were PGE2 EP2 inh 8 and EP2 modulator -33.
CCCC[C@@H]1C[C@H]1[C@@H](NC(=O)c1cccs1)c1ccc(C(F)(F)F)cc1 was read as PGE2 EP2 inh 12.
Screening Cc1ccc(NS(=O)(=O)c2ccc3c(c2)OCCO3)c(C)c1 returned PGE2 EP2 inh 8 and EP2 modulator -99.
CCOC(=O)c1c(C)nc2ccccc2c1-c1ccccc1 was read as NPY-Y1 antag 7, PGE2 EP2 inh 5, NPY2 pot ag -3, EP2 modulator 85*, NPY-Y1 PAM-ag 13, NPY-Y2 antag 10 and EP2 cAMP induct active.
`C=CCn1c(=O)c2c(nc(-c3ccc(S(=O)(=O)O)cc3)n2C)n(C)c1=O` gave PGE2 EP2 inh 19, EP2 modulator 66* and EP2 cAMP induct inactive.
For CCC(=O)N(Cc1cccs1)Cc1cc2cc(C)ccc2n2nnnc12 the results were PGE2 EP2 inh 10 and EP2 modulator 37.
Screening CCCCN(C)CCCNC(=O)c1cn(CC)c2ccc(S(=O)(=O)N3CCc4ccccc4C3)cc2c1=O returned NPY-Y1 antag 20, PGE2 EP2 inh 2, NPY2 pot ag -22, EP2 modulator -43 and NPY-Y1 PAM-ag -30.
`Cc1ccc(C)c2[nH]c(=O)c(CN(C(=S)Nc3ccc(F)cc3)C3CCCCC3)cc12` gave PGE2 EP2 inh 17 and EP2 modulator 0.
`N#CCSc1nc2c(c(C3CC=CCC3)c1C#N)CCC2` (centres undefined) gave NPY-Y1 antag 7, PGE2 EP2 inh 5, NPY2 pot ag 1, EP2 modulator 78*, NPY-Y1 PAM-ag -6, NPY-Y2 antag 13 and EP2 cAMP induct active.
Screening COc1ccc(NC(=O)CSc2nnc(-c3ccc(F)cc3)o2)cc1OC returned PGE2 EP2 inh 10 and EP2 modulator -40.
`O=S1(=O)N=C(N(CCO)/N=C/C=C/c2ccccc2)c2ccccc21` gave NPY-Y1 antag -2, PGE2 EP2 inh 10, NPY2 pot ag 2, EP2 modulator 72*, NPY-Y1 PAM-ag -11, NPY-Y2 antag 2 and EP2 cAMP induct active.
Screening Cc1ccc(Cn2c(Cc3ccccc3)nc3ccccc32)cc1 returned NPY-Y1 antag -2, PGE2 EP2 inh 4, NPY2 pot ag 9, EP2 modulator 80*, NPY-Y1 PAM-ag 1, NPY-Y2 antag 3 and EP2 cAMP induct active.
Screening CCCCOC(=O)C1=C(N)N2C(=O)C(C)SC2=C(C(=O)OCC)C1c1ccc(O)c(OC)c1 (centres undefined) returned PGE2 EP2 inh 10, NPY2 pot ag -21, EP2 modulator 2 and NPY-Y1 PAM-ag 20.
CC1=CC(C)(C)N(S(=O)(=O)c2ccc(C)cc2)c2cc(C)ccc21 was read as NPY-Y1 antag 13, PGE2 EP2 inh 13, NPY2 pot ag 9, EP2 modulator 70*, NPY-Y1 PAM-ag -32, NPY-Y2 antag 16 and EP2 cAMP induct active.

Source: PubChem
